Reference: ChEMBL document CHEMBL3112561, “Small molecule disruptors of the glucokinase-glucokinase regulatory protein interaction: 2. Leveraging structure-based drug design to identify analogues with improved pharmacokinetic profiles” (J Med Chem, 2014)

Key:
Mus musculus [1] = assay: Unbound maximum concentration in C57Bl6 mouse at 100 mg/kg, po; type: ADME, organism-based; parameters: dose 100 mg/kg, route oral; details: in vivo
[2] = Oral bioavailability in rat at 10 mg/kg; type: ADME, organism-based; details: in vivo
Liver microsome [3] = assay: Drug metabolism in rat liver microsomes assessed as oxidation of bicyclic morpholine ring; type: ADME
[4] = Clearance in rat at 2 mg/kg, iv; type: ADME, organism-based; parameters: dose 2 mg/kg, route intravenous; details: in vivo
Liver microsome [5] = assay: Drug metabolism in human liver microsomes assessed as oxidation of bicyclic morpholine ring; type: ADME
[6] = Volume of distribution at steady state in rat at 2 mg/kg, iv; type: ADME, organism-based; parameters: dose 2 mg/kg, route intravenous; details: in vivo, read-out: Vdss
Outline: (§1)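 Intravenous PK at 2 mg/kg in 100% DMSO; steady-state volume of distribution derived from plasma profile.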

[7] = Ratio of EC50 for induction of GK translocation from nucleus to cytoplasm of mouse hepatocytes to ratio of unbound maximum concentration in C57Bl6 mouse; parameters: species or system Hepatocyte
[8] = Intrinsic clearance in human liver microsomes at 1 uM after 30 mins in presence of NADPH; type: ADME; details: read-out: CLH
[9] = target: T1, Glucokinase regulatory protein (Mus musculus, UniProt Q91X44); assay: Induction of GK translocation from nucleus to cytoplasm of mouse hepatocytes preincubated for 20 mins followed by glucose challenge measured after 40 mins by Hoechst 33342 staining-based assay; type: cell-based, Hepatocyte
T1 sequence (Q91X44 whole entry): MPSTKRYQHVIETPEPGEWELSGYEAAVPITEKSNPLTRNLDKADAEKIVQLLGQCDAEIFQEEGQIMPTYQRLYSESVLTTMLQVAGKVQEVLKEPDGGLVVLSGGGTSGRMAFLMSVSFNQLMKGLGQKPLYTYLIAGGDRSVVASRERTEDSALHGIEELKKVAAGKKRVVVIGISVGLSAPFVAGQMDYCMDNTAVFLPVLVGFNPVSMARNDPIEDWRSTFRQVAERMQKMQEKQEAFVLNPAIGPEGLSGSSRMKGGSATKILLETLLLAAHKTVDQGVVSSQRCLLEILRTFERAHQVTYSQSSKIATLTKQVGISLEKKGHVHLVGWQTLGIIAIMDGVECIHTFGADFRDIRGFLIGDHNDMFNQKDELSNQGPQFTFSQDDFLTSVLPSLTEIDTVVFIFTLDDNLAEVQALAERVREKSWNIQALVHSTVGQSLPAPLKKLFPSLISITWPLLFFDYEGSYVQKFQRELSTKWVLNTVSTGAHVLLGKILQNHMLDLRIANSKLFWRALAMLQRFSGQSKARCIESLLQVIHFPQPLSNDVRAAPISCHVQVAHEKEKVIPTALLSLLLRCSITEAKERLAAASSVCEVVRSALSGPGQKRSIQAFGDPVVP

[10] = Fraction unbound in rat plasma at 10 mg/kg, po by rapid equilibrium dialysis method; type: ADME, organism-based; parameters: dose 10 mg/kg, route oral
Outline: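 Plasma fraction unbound measured by rapid equilibrium dialysis.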

[11] = Mean residence time in rat at 10 mg/kg, po; type: ADME, organism-based; parameters: dose 10 mg/kg, route oral; details: in vivo
Outline: (§2)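 Oral PK at 10 mg/kg in 1% Tween 80, 2% HPMC, 97% water, […]; mean residence time from plasma profile.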

[12] = Volume of distribution at steady state in C57Bl6 mouse at 2 mg/kg, iv; type: ADME, organism-based; parameters: dose 2 mg/kg, route intravenous; details: in vivo, read-out: Vdss; outline: as §1
Plasma [13] = assay: Unbound plasma concentration in insulin-resistant db/db mouse at 30 mg/kg, po measured at 6 hrs; type: ADME, organism-based; parameters: dose 30 mg/kg, route oral; details: in vivo
Outline: (§3)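 Fed db/db mice dosed orally (10, 30, 100 mg/kg) in 2% HPMC/1% Tween 80 vehicle, pH 2.2 (MSA), gavaged at 9:00 AM. A 15 μL whole-blood sample taken at 6 h post-dose for drug exposure, reported as unbound plasma concentration.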

Mus musculus [14] = assay: Unbound maximum concentration in C57Bl6 mouse at 10 mg/kg, po; type: ADME, organism-based; parameters: dose 10 mg/kg, route oral; details: in vivo
[15] = Mean residence time in C57Bl6 mouse at 10 mg/kg, po; type: ADME, organism-based; parameters: dose 10 mg/kg, route oral; details: in vivo; outline: as §2
Plasma [16] = assay: Unbound plasma concentration in insulin-resistant db/db mouse at 10 mg/kg, po measured at 6 hrs; type: ADME, organism-based; parameters: dose 10 mg/kg, route oral; details: in vivo; outline: as §3
[17] = Oral bioavailability in C57Bl6 mouse at 10 mg/kg; type: ADME, organism-based; details: in vivo
Plasma [18] = assay: Unbound plasma concentration in insulin-resistant db/db mouse at 100 mg/kg, po measured at 6 hrs; type: ADME, organism-based; parameters: dose 100 mg/kg, route oral; details: in vivo; outline: as §3

C[C@H]1COCCN1C[C@H]1CN(S(=O)(=O)c2cccs2)CCN1c1ccc([C@@](C)(O)C(F)(F)F)cc1
fCmax (Mus musculus [1]): 0.032 µM | bioavailability [2]: 7% | Drug metabolism (Liver microsome [3]): Active | clearance [4]: 68.3 mL/min/kg | Drug metabolism (Liver microsome [5]): Active | Vd [6]: 8.3 L/kg | Ratio [7]: 50 | microsomal CLint at 1 µM [8]: 353 µL/min/mg | EC50 [9]: 1790 nM | fraction unbound [10]: 0.037 | MRT [11]: 4.4 h

CC#C[C@H]1CN(S(=O)(=O)c2ccc(N)nc2)CCN1c1ccc([C@@](C)(O)C(F)(F)F)cc1
bioavailability [2]: 82% | Vd [12]: 1 L/kg | Cp(f) (Plasma [13]): 240 nM | fCmax (Mus musculus [14]): 0.292 µM | MRT [15]: 5.3 h | Vd [6]: 1.6 L/kg | Cp(f) (Plasma [16]): 58 nM | bioavailability [17]: 39% | Cp(f) (Plasma [18]): 786 nM | MRT [11]: 4.6 h
